# Reference: ChEMBL document CHEMBL1135916, “Design, synthesis, and structure-activity relationship of pyridyl imidazolidinones: a novel class of potent and selective human enterovirus 71 inhibitors” (J Med Chem, 2002)
# Key:
# Enterovirus A71 = experiment: Inhibition concentration against EV-71; assay type: functional, organism-based; settings: Enterovirus A
# [1] = (§1) Cytotoxicity against human rhabdomyosarcoma (RD) cells; assay type: functional; settings: Homo sapiens, RD
# [2] = Selectivity index (RD/EV71) of the compound; assay type: functional
# [3] = Cytotoxicity against human normal skin fibroblast (D551) cells; assay type: cell-based
# How it was run: (§2)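 Test compound at various concentrations added to D551 (human normal skin fibroblast), WI38 (human normal lung fibroblast) or RD cells; incubated 96 h at 37 °C; cells harvested and viable cells counted by trypan blue staining. Triplicate, at least twice.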
# [4] = Selectivity index (W138/EV71) of the compound; assay type: functional
# [5] = Selectivity index (D551/EV71) of the compound; assay type: functional
# [6] = Cytotoxicity against human normal skin fibroblast (W138) cells; assay type: cell-based; settings: W138 normal skin fibroblast cells; how it was run: as §2
# [7] = as §1; assay type: functional; how it was run: as §2
# [8] = selectivity index of the compound; assay type: functional
# Coxsackievirus [9] = experiment: Inhibition concentration against coxsackie virus A9; assay type: functional, organism-based
# How it was run: (§3)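 Plaque reduction on Vero cell monolayers infected to give about 50-100 plaques per monolayer in virus control; test compound diluted into agar-medium overlay; 96 h at 35 °C, crystal violet staining, plaques counted. […] Triplicate well means, at least two experiments.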
# Coxsackievirus [10] = experiment: Inhibition concentration against coxsackie virus B5; assay type: functional, organism-based; how it was run: as §3
# Enterovirus [11] = experiment: Inhibition concentration against EV-71 (1743) genotype B; assay type: functional, organism-based; how it was run: as §3
# Enterovirus [12] = experiment: Inhibition concentration against EV-71 (2231) genotype C; assay type: functional, organism-based; how it was run: as §3
# Coxsackievirus [13] = experiment: Inhibition concentration against coxsackie virus A24; assay type: functional, organism-based; how it was run: as §3
# Enterovirus [14] = experiment: Inhibition Concentration against enterovirus 68; assay type: functional, organism-based; how it was run: as §3
# Coxsackievirus [15] = experiment: Inhibition concentration against coxsackie virus B3; assay type: functional, organism-based; how it was run: as §3
# Enterovirus [16] = experiment: Inhibition concentration against echovirus 29; assay type: functional, organism-based; how it was run: as §3
# Coxsackievirus [17] = experiment: Inhibition concentration against coxsackie virus B2; assay type: functional, organism-based; how it was run: as §3
# Coxsackievirus [18] = experiment: Inhibition concentration against coxsackie virus B1; assay type: functional, organism-based; how it was run: as §3
# Coxsackievirus [19] = experiment: Inhibition concentration against coxsackie virus B4; assay type: functional, organism-based; how it was run: as §3
# Coxsackievirus [20] = experiment: Inhibition concentration against coxsackie virus B6; assay type: functional, organism-based; how it was run: as §3
# [21] = tested on: unidentified influenza virus; experiment: Inhibition concentration against influenza A (WSN); assay type: functional, organism-based
# How it was run: (§4)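 Plaque reduction assay on Vero cell monolayers. Virus was added at a dose giving about 50-100 plaques per monolayer in virus controls. Compound was diluted into the agar-medium overlay, tested up to 25 µM. Plates were incubated 96 h at 35 °C, stained with crystal violet, and plaques counted.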
# Enterovirus [22] = experiment: Inhibition concentration against EV-71 (BrCR) genotype A; assay type: functional, organism-based; how it was run: as §3
# Enterovirus [23] = experiment: Inhibition concentration against human rhinovirus 2; assay type: functional, organism-based; how it was run: as §3
# [24] = tested on: unidentified influenza virus; experiment: Inhibition concentration against influenza B […]; assay type: functional, organism-based; how it was run: as §4
# Enterovirus [25] = experiment: Inhibition concentration against echovirus 9; assay type: functional, organism-based; how it was run: as §3
# Enterovirus [26] = experiment: Inhibition concentration against EV-71 (2086) genotype C; assay type: functional, organism-based; how it was run: as §3
# Enterovirus [27] = experiment: Inhibition concentration against human rhinovirus 14; assay type: functional, organism-based; how it was run: as §3
# Coxsackievirus [28] = experiment: Inhibition concentration against coxsackie virus A10; assay type: functional, organism-based; how it was run: as §3
# Coxsackievirus [29] = experiment: Inhibition concentration against coxsackie virus A16; assay type: functional, organism-based; how it was run: as §3
# Human alphaherpesvirus 2 = experiment: Inhibition concentration against herpes simplex virus; assay type: functional, organism-based; how it was run: as §3
# [30] = D551 normal skin fibroblast cells
smiles,measurement,setting,value
O=C1N(CCCCCOc2ccc(Br)cc2)CCN1c1ccccc1,IC50,Enterovirus A71,10.7 µM
same,CC50,[1],> 25 µM
O=C1N(CCCCCOc2ccc(-c3ccc(Br)cc3)cc2)CCN1c1ccncc1,IC50,Enterovirus A71,0.14 µM
same,Selectivity index,[2],> 179
same,CC50,[3]; [30],> 100 µM
same,Selectivity index,[4],> 714
same,Selectivity index,[5],> 714
same,CC50,[6],> 100 µM
same,CC50,[1],> 25 µM
CSc1ccc(OCCCCCCN2CCN(c3ccncc3)C2=O)cc1,IC50,Enterovirus A71,4.96 µM
same,CC50,[7],> 25 µM
O=C1N(CCCCCCOc2ccc(Br)cc2)CCN1c1ccncn1,IC50,Enterovirus A71,> 25 µM
same,CC50,[1],> 25 µM
O=C1N(CCCCCOc2ccc(Br)cc2)CCN1c1ccnc(Cl)c1,IC50,Enterovirus A71,> 25 µM
same,CC50,[1],> 25 µM
O=C1N(CCCCCCOc2ccc(Cl)cc2)CCN1c1ccncn1,IC50,Enterovirus A71,> 25 µM
same,CC50,[1],> 25 µM
O=C1N(CCCCCCOc2ccc(-c3ccoc3)cc2)CCN1c1ccncc1,IC50,Enterovirus A71,0.58 µM
same,CC50,[1],> 25 µM
O=C1N(CCCCCCOc2ccc(-c3cccs3)cc2)CCN1c1ccncc1,IC50,Enterovirus A71,0.3 µM
same,Selectivity index,[2],> 83
same,CC50,[7],> 25 µM
same,CC50,[3]; [30],46 µM
same,Selectivity index,[8],200
same,Selectivity index,[5],153
same,CC50,[6],60 µM
O=C1N(CCCCCCOc2cccc3cccnc23)CCN1c1ccncc1,IC50,Enterovirus A71,> 25 µM
same,CC50,[1],> 25 µM
O=C1N(CCCCCOc2ccc(C(F)(F)F)cc2)CCN1c1ccncn1,IC50,Enterovirus A71,> 25 µM
same,CC50,[1],> 25 µM
O=C1N(CCCCCCOc2ccc(F)cc2)CCN1c1ccncc1,IC50,Enterovirus A71,3.01 µM
same,CC50,[7],> 25 µM
O=C1N(CCCCCCOc2ccc(Br)cc2)CCN1c1ccncc1,IC50,Enterovirus A71,0.35 µM
same,IC50,Coxsackievirus [9],0.77 µM
same,IC50,Coxsackievirus [10],> 25 µM
same,IC50,Enterovirus [11],0.6 µM
same,IC50,Enterovirus [12],1.15 µM
same,IC50,Coxsackievirus [13],0.55 µM
same,Selectivity index,[2],> 71
same,IC50,Enterovirus [14],2.13 µM
same,IC50,Coxsackievirus [15],> 25 µM
same,IC50,Enterovirus [16],> 25 µM
same,IC50,Coxsackievirus [17],> 25 µM
same,CC50,[3]; [30],46 µM
same,IC50,Coxsackievirus [18],5.1 µM
same,IC50,Coxsackievirus [19],> 25 µM
same,Selectivity index,[4],161
same,Selectivity index,[5],148
same,IC50,Coxsackievirus [20],> 25 µM
same,IC50,[21],> 25 µM
same,IC50,Enterovirus [22],1.26 µM
same,CC50,[6],50 µM
same,IC50,Enterovirus [23],> 25 µM
same,IC50,[24],> 25 µM
same,IC50,Enterovirus [25],2.82 µM
same,IC50,Enterovirus [26],0.31 µM
same,IC50,Enterovirus [27],11.6 µM
same,IC50,Coxsackievirus [28],5.88 µM
same,IC50,Coxsackievirus [29],> 25 µM
same,CC50,[1],> 25 µM
same,IC50,Human alphaherpesvirus 2,> 25 µM
O=C1N(CCCCCCOc2ccc(C(F)(F)F)cc2)CCN1c1ccncn1,IC50,Enterovirus A71,> 25 µM
same,CC50,[1],> 25 µM
COc1ccc(OCCCCCCN2CCN(c3ccncc3)C2=O)c(Cl)c1,IC50,Enterovirus A71,> 25 µM
same,CC50,[1],> 25 µM
O=C1N(CCCCCCOc2ccc(Cl)cc2)CCN1c1ccncc1,IC50,Enterovirus A71,1.5 µM
same,CC50,[1],> 25 µM
O=C1N(CCCCCCCOc2ccc(C(F)(F)F)cc2)CCN1c1ccncc1,IC50,Enterovirus A71,0.61 µM
same,CC50,[1],6.25 µM
O=C1N(CCCCCOc2ccc(C(F)(F)F)cc2)CCN1c1ccncc1,IC50,Enterovirus A71,1.35 µM
same,CC50,[1],12.5 µM
O=C1N(CCCCCCCOc2ccc(Cl)cc2)CCN1c1cccnc1,IC50,Enterovirus A71,1.43 µM
same,CC50,[1],> 25 µM
O=C1N(CCCCCOc2ccc(-c3ccc(Cl)cc3)cc2)CCN1c1ccncc1,IC50,Enterovirus A71,0.06 µM
same,CC50,[3],6 µM
same,CC50,[6],32 µM
same,CC50,[1],6.25 µM
O=C1N(CCCCCCOc2ccc(C(F)(F)F)cc2)CCN1c1ccnc(Cl)c1,IC50,Enterovirus A71,> 25 µM
same,CC50,[1],> 25 µM
O=C1N(CCCCCCOc2ccc(C(F)(F)F)cc2)CCN1c1ccncc1,IC50,Enterovirus A71,0.58 µM
same,IC50,Coxsackievirus [9],1.44 µM
same,IC50,Coxsackievirus [10],> 25 µM
same,IC50,Enterovirus [11],0.75 µM
same,IC50,Enterovirus [12],1.35 µM
same,IC50,Coxsackievirus [13],0.47 µM
same,Selectivity index,[2],> 43
same,IC50,Enterovirus [14],4.67 µM
same,IC50,Coxsackievirus [15],> 25 µM
same,IC50,Enterovirus [16],> 25 µM
same,IC50,Coxsackievirus [17],> 25 µM
same,CC50,[3]; [30],55 µM
same,IC50,Coxsackievirus [18],5.6 µM
same,IC50,Coxsackievirus [19],> 25 µM
same,Selectivity index,[4],71
same,Selectivity index,[5],108
same,IC50,Coxsackievirus [20],> 25 µM
same,IC50,[21],> 25 µM
same,IC50,Enterovirus [22],1.37 µM
same,CC50,[6],36 µM
same,IC50,Enterovirus [23],> 25 µM
same,IC50,[24],> 25 µM
same,IC50,Enterovirus [25],2.61 µM
same,IC50,Enterovirus [26],0.51 µM
same,IC50,Enterovirus [27],> 12.5 µM
same,IC50,Coxsackievirus [28],15.7 µM
same,IC50,Coxsackievirus [29],> 25 µM
same,CC50,[1],> 25 µM
same,IC50,Human alphaherpesvirus 2,> 25 µM
O=C1N(CCCCCCOc2ccc(Cl)cc2)CCN1c1cccnc1,IC50,Enterovirus A71,2.52 µM
same,CC50,[1],> 25 µM
O=C1N(CCCCCCCOc2ccc(Br)cc2)CCN1c1ccncn1,IC50,Enterovirus A71,> 25 µM
same,CC50,[1],> 25 µM
O=C1N(CCCCCOc2ccc(-c3cccs3)cc2)CCN1c1ccncc1,IC50,Enterovirus A71,0.58 µM
same,CC50,[7],> 25 µM
O=C1N(CCCCCCOc2ccc(C(F)(F)F)cc2)CCN1c1ccccc1,IC50,Enterovirus A71,12 µM
same,CC50,[1],> 25 µM
COc1ccc(OCCCCCCN2CCN(c3ccncc3)C2=O)cc1,IC50,Enterovirus A71,5.43 µM
same,CC50,[7],> 25 µM
